Activity calls are given as the source filed them.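 Rule for the calls, unless noted: active = compounds giving at least 50% inhibition in the cell-based MKP-3 phosphatase rescue imaging test; inactive = the rest.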
Key:
[1] = inhibitors of TNFa-induced NFkB p65 translocation, primary screen, imaging, HUVEC, MLSMR starter and 10KST1 sets (AID 438;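 active = inhibition above 20% together with a positive visual image hit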;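 note: compound added about 3h40 before a 20 min TNFalpha stimulation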;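 for inhibition: signal is the nuclear over cytoplasmic p65 intensity ratio per well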); conditions: HUVEC TNFa-induced p65 nuclear translocation; cell count: measured here: nuclei count (cytotoxicity indicator), at 2.08 µM; inhibition: at 2 µM, stronger effect = higher value, 0% TNFa-plus-vehicle, 100% no-TNFa wells
[2] = inhibitors of E-selectin induction by TNFa, primary screen, imaging, HUVEC, immunofluorescence, MLSMR starter and 10KST1 sets (AID 487;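 active = visually confirmed hit in the image check and inhibition above 20%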;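 for inhibition: signal is fraction of cell area covered by stained E-selectin grains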;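 for nuclei count: 100% = median nuclei count of all wells on the same plate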); conditions: HUVEC TNFalpha-induced E-selectin immunofluorescence imaging, at 2 µM; inhibition: stronger effect = higher value; nuclei count: measured here: cell number, toxicity
[3] = DUSP6 inhibitors restoring Erk phosphorylation by chemical complementation, primary imaging in DUSP6-transfected HeLa (AID 609); conditions: HeLa MKP-3 transfected, phospho-Erk imaging KS statistic, at 10 µM, cells stimulated with TPA for 15 min;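 for inhibition: phospho-Erk level distribution per well compared with pooled transfected vehicle control wells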
[4] = biological target: Dual specificity protein phosphatase 6 (Homo sapiens) (UniProt Q16828); assay: as above; conditions: HeLa MKP-3 transfected, phospho-Erk imaging KS statistic; at 10 µM; stronger effect = higher value; cells stimulated with TPA for 15 min
Sequence of Dual specificity protein phosphatase 6 (Homo sapiens) (Q16828 whole entry, looked up): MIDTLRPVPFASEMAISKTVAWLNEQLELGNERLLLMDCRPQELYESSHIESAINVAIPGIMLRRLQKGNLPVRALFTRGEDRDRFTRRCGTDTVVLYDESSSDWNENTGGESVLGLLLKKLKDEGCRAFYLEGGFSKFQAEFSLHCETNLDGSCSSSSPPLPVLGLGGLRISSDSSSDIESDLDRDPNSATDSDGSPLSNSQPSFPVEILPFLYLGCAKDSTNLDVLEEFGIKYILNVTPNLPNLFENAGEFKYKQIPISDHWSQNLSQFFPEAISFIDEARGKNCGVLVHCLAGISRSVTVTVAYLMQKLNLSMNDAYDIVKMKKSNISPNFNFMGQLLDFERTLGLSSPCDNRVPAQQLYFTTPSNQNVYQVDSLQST

[5] = biological target: Voltage-gated potassium channel subunit beta-2 (Rattus norvegicus) (UniProt P62483); assay: KvBeta enzyme negative modulators, primary screen, biochemical, NADPH fluorescence (AID 622;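 active = fluorescence slope higher than the sample average by over 3 SD, cut at about -0.22 in these data, passing the limit was not always enough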;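 note: slope of raw intensity against log time taken from 70 to 1610 s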); conditions: recombinant KvBeta, 4-cyanobenzaldehyde reduction, at 10 µM, stronger effect = higher value
Sequence of Voltage-gated potassium channel subunit beta-2 (Rattus norvegicus) (P62483 whole entry, looked up): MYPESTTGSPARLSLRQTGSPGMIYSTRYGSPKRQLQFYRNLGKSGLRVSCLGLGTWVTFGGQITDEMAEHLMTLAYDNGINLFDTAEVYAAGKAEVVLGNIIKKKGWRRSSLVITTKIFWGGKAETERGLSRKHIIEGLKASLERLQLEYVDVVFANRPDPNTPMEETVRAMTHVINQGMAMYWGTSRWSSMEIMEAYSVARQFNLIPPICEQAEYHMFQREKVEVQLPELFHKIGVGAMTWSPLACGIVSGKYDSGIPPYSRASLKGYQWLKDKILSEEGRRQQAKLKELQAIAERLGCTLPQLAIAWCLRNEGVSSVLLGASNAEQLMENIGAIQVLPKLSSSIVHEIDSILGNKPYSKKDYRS

[6] = biological target: Voltage-gated potassium channel subunit beta-2 (Rattus norvegicus) (UniProt P62483); assay: KvBeta positive modulators, primary screen, biochemical, NADPH fluorescence (AID 623;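 active = NADPH fluorescence slope more negative than the mean of all samples by about 3 SD, 99.7% confidence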;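 note: fluorescence intensity change per second fitted from 20 to 320 s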); conditions: Recombinant KvBeta, NADPH fluorescence decrease slope, 10 min; at 10 µM; stronger effect = lower value
[7] = biological target: Alpha-2C adrenergic receptor (Homo sapiens) (UniProt P18825); assay: modulators of alpha2C/GIRK thallium flux, primary screen, cell-based, HEK293 alpha2C/GIRK1/2 (AID 624;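 active = fluorescence slope after compound addition differing from the mean of all screened samples at 99.7% confidence, in either direction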;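 note: slope of fluorescence ratio to pre-addition baseline per second over 15 to 24 s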); conditions: thallium flux BTC fluorescence, at 10 µM, actives lie on both sides
Sequence of Alpha-2C adrenergic receptor (Homo sapiens) (P18825 whole entry, looked up): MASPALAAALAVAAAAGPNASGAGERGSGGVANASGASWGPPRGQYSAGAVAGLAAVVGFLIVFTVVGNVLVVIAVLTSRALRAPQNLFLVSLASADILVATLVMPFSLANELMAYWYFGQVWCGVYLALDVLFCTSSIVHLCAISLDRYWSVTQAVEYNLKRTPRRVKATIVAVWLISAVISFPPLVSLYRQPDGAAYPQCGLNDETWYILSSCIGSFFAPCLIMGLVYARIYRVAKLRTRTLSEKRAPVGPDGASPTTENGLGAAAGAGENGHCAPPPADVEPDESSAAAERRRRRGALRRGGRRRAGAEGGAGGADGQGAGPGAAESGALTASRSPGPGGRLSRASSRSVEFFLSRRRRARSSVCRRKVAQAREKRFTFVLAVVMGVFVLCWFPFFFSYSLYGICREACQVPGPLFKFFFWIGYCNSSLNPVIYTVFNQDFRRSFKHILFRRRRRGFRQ

[8] = inhibitors of larval lipid processing in zebrafish, primary screen, whole organism, PED6 fluorescence, gall bladder and intestine (AID 686;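 active = a full or partial loss of lipid-probe fluorescence in the fish gall bladder, intestine or both, judged by eye; inactive = no fluorescence loss, or compound toxic to the fish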;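 note: larvae 5 to 7 days old with five fish per well; signal comes from phospholipase A2 cleavage of quenched PED6 carried via bile; overnight exposure to compound and PED6 before scoring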); conditions: Zebrafish larvae PED6 lipid processing, fluorescence scoring; screened at 20 µM (by protocol)
Method in brief: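 Doses: 20 µM single dose. Test system: live zebrafish larvae aged 5-7 days, whole organism. Quantity: five larvae per well. Measured by: By-eye fluorescence microscopy. Reagent: ingested quenched lipid PED6 at 100 nM. Read-out: visual per-well fluorescence inhibition score. Times: overnight exposure of larvae to compound plus PED6.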

[9] = inhibitors of Chlamydomonas gravitaxis, primary screen, whole organism, Chlamydomonas reinhardtii, WT vs cilia-less mutant, absorbance, 96-well (AID 463189;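 active = inhibition at or above 50% relative to wild type and mutant plate controls; inactive = inhibition below 50%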;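 note: 0% = wild type cc124 cells in DMSO and 100% = ciliumless bld1 mutant cells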); conditions: OD600 absorbance, 2 days, at 10 µM, stronger effect = higher value
[10] = measured here: cell density z-score
[11] = measured here: nuclear c-Myc green intensity z-score
[12] = measured here: nuclear pErk red intensity z-score, stronger effect = higher value

| SMILES | cell count [1] | inhibition [1] | inhibition [2] | nuclei count [2] [%] | z-score [3, 10] | z-score [3, 11] | z-score [3, 12] | inhibition [4] | fluorescence slope [5] | NADPH fluorescence slope [6] | slope [7] | outcome [8] | inhibition [9] |
| --- | --- | --- | --- | --- | --- | --- | --- | --- | --- | --- | --- | --- | --- |
| CC(C)OC(=O)C(C#N)c1nc2ccccc2nc1N1CCCC1 (configuration not stated) | 485 | -22.5% (inactive) | -48.2% (inactive) | 129 | 2.22 | -1.34 | -1.3 | 22.7% (inactive) | -0.543 (inactive) | -1.4e-05 (inactive) | 0.00397 (inactive) | inactive | 5.71% (inactive) |
| COc1nc(NS(=O)(=O)c2ccc(C)cc2)nc(C)c1Cl | 718 | 3.9% (inactive) | -62.9% (inactive) | 170 | -1.13 | 1.46 | -0.341 | 1.48% (inactive) | -0.346 (inactive) | -3.1e-05 (inactive) | 0.00526 (inactive) | inactive | -6.39% (inactive) |
| CC(NC(=O)OC(C)(C)C)C(=O)Oc1ccc2ccc(=O)oc2c1 (configuration not stated) | 566 | -16.8% (inactive) | -178% (inactive) | 183 | 0.378 | 1.02 | -0.959 | 28.6% (inactive) | -0.0856 (inactive) | -1.3e-05 (inactive) | 0.00547 (inactive) | inactive | 1.2% (inactive) |
| CCOC(=O)COn1c(=O)c(-c2ccco2)[n+]([O-])c2ccccc21 | 534 | 1.6% (inactive) | 3.6% (inactive) | 130 | 2.03 | 1.19 | -0.23 | 8.76% (inactive) | -0.283 (inactive) | -1.2e-05 (inactive) | 0.00422 (inactive) | inactive | 34.2% (inactive) |
| Nc1c(C(=O)NCC2CCCO2)c2nc3ccccc3nc2n1/N=C/c1ccncc1 (configuration not stated) | 470 | -2.9% (inactive) | -109% (inactive) | 110 | 1.93 | -0.485 | 0.517 | 22.8% (inactive) | -0.507 (inactive) | -3.7e-05 (inactive) | 0.00723 (inactive) | inactive | -25.5% (inactive) |
| COc1ccc(C2=Nn3c(nnc3-c3cccnc3)SC2)cc1OC | 614 | -5.8% (inactive) | -109% (inactive) | 152 | -0.53 | 0.48 | 0.0126 | -7.86% (inactive) | -0.398 (inactive) | -0.000172 (inactive) | 0.00709 (inactive) | inactive | 2.3% (inactive) |
| CCCCCNC(=O)c1c(N)n(/N=C/c2ccco2)c2nc3ccccc3nc12 | 351 | -5.8% (inactive) | -71.9% (inactive) | 147 | 1.49 | -0.91 | -0.977 | 17.4% (inactive) | -0.416 (inactive) | -0.000149 (inactive) | 0.00624 (inactive) | inactive | 14.7% (inactive) |
| Nc1nnc(CSc2ccc(Cl)cc2)s1 | 605 | -14% (inactive) | 33.5% (inactive) | 171 | 0.155 | -0.0933 | -0.139 | -7.86% (inactive) | -0.369 (inactive) | -4.8e-05 (inactive) | 0.00734 (inactive) | inactive | 6.7% (inactive) |
| O=C1C=C(O)CC(c2ccco2)C1 (configuration not stated) | 558 | 5.7% (inactive) | -59% (inactive) | 82 | 0.0297 | 0.982 | 0.298 | -6.48% (inactive) | -0.469 (inactive) | -0.00033 (inactive) | 0.00402 (inactive) | inactive | -1.54% (inactive) |
| C=CCn1c(-c2ccccc2)n[nH]c1=S | 492 | -1.5% (inactive) | 71% (active) | 124 | -1.14 | 2.62 | -0.366 | 4.25% (inactive) | -0.512 (inactive) | -0.000177 (inactive) | 0.00512 (inactive) | inactive | 5.46% (inactive) |
| CNc1oc(-c2ccc(Cl)cc2)nc1C#N | 444 | -4.2% (inactive) | -114% (inactive) | 169 | -1.3 | -0.483 | -0.6 | 6.04% (inactive) | -0.263 (inactive) | -4.5e-06 (inactive) | 0.00621 (inactive) | inactive | 7.15% (inactive) |
| O=C(CNC1C(=O)Nc2ccccc21)Sc1ccccc1 (configuration not stated) | 636 | -12.1% (inactive) | -63.1% (inactive) | 118 | 1.09 | -0.106 | -0.738 | 14.4% (inactive) | -0.383 (inactive) | -1.8e-06 (inactive) | 0.00502 (inactive) | inactive | -11.8% (inactive) |
| O=C(Nc1cccnc1)c1cccnc1 | 639 | 0.9% (inactive) | -26.7% (inactive) | 158 | -0.532 | 0.364 | -0.22 | 0.671% (inactive) | -0.534 (inactive) | -3.1e-05 (inactive) | 0.00505 (inactive) | inactive | 3.69% (inactive) |
| CN(C)CCNc1nc(-c2ccco2)c2c(c1C#N)CC(C)(C)OC2 | 621 | -14.2% (inactive) | -15.8% (inactive) | 164 | -0.37 | -0.517 | 0.864 | 1.48% (inactive) | -0.34 (inactive) | -5.5e-05 (inactive) | 0.00509 (inactive) | inactive | 17.6% (inactive) |

— PubChem BioAssay
